Bioassay records as filed in PubChem.
The list is not random: actives were taken first. Their share in the collection is about 4.1%.
H9c2 TAG inh: triacylglycerol accumulation inhibition; H9c2 cells, Nile Red lipid (TAG) fluorescence; cells loaded with 200 µM oleic acid; inhibition, % at 12.5 µM; 230,000 compounds, 0.66% hits; AID 651582;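 active = pattern-corrected inhibition of lipid staining of at least 50% with the nuclear-stain viability signal not falling by more than 50%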;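 also: 0% = DMSO wells and 100% = triacsin C control wells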
TbMetRS inhib: blocks T. brucei methionyl-tRNA synthetase activity. purified T. brucei MetRS, ATP depletion, Kinase-Glo luminescence. inhibition, % at 11.9 µM. 360,000 compounds, 0.4% hits. AID 624268;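 active = inhibition above a per-plate cutoff of the control wells' mean inhibition plus 3 SD, cut at about 5.5% in these data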;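 also: 0% = DMSO wells median and 100% = median of wells with control inhibitor compound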
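Material: parasite MetRS enzyme / Replication: singlicate, one well per compound / Signal: luminescence of leftover ATP / Schedule: 2 h aminoacylation at 25 °C after 15 min preincubation / Medium: HEPES-MgCl2-KCl buffer plus DTT, spermine, BSA, pyrophosphatase / Doses: 11.9 µM single point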
Efflux pump inh: antifungal efflux pump inhibition, Nile Red retention; S. cerevisiae Candida pump triplex; inhibition, % at 10 µM; 330,000 compounds, 0.44% hits;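 active = plate passing quality check with inhibition over a set limit, or well fluorescence over plate mean plus 4 SD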;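 also: Nile Red retained in pooled yeast measured as flow cytometry median fluorescence; 0% = buffer negative control and 100% = Enniatin B positive control; higher means more Nile Red kept so more efflux inhibition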
AHR act: activators of human aryl hydrocarbon receptor. P35869. AHR-responsive luciferase reporter cells, luminescence. activation, % at 5 µM. 320,000 compounds, 2.5% hits. AID 2796; in the data active = activation above about 47%;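 also: 0% = vehicle wells and 100% = reference agonist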
SMARCA2 act: increases SMARCA2 function in MMTV reporter cells; AID 652017; MG213 cells, MMTV-luciferase reporter, dexamethasone, overnight; activation, % at 9.1 µM; 370,000 compounds, 1% hits; in the data active = activation above about 7.8%;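 also: 0% = vehicle wells and 100% = reference activator wells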
AHR act cf: confirmation of human aryl hydrocarbon receptor activators; 2,300 compounds, 87% hits; shares compounds with AHR act; human cells, AHR-responsive luciferase reporter, luminescence; activation, % at 9 µM; in the data active = activation above about 49%;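 also: HepG2 hepatoma cells carrying a DRE-driven firefly luciferase reporter; 0% = vehicle wells and 100% = reference agonist wells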
PXR counter: PXR activation, counter-screen for AHR activators | shares compounds with AHR act | cell-based PXR reporter, luciferase luminescence | activation, % at 11.6 µM | 2,300 compounds, 88% hits | AID 434939; in the data active = activation above about 11%;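 also: human hepatoma DPX-2 cells expressing full-length human PXR; 0% = DMSO and 100% = reference agonist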
Target sequence (O75469 whole entry, looked up): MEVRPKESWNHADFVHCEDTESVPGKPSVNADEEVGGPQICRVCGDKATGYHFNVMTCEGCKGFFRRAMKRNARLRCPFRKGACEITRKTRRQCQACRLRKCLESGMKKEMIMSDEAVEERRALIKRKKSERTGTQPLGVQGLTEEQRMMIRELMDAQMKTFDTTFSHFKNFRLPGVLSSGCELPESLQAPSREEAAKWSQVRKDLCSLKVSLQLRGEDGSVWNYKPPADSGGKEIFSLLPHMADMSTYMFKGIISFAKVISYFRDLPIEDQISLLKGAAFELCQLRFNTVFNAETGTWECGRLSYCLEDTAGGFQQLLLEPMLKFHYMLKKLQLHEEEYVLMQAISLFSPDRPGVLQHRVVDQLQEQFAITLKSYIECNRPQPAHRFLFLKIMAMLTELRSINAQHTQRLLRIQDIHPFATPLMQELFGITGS
* marks the source's active call; other numbers are inactive results; / = not tested or not shown.

SMILES	H9c2 TAG inh	TbMetRS inhib	Efflux pump inh	AHR act	SMARCA2 act	AHR act cf	PXR counter
CC(=O)c1c(C)[nH]c(C(=O)Nc2ccc(Cl)cc2)c1C	/	1	0	4	2	/	/
COc1ccc(N(CCCN2C(=O)c3cccc4cccc(c34)C2=O)C(=O)c2cccc(OC)c2)cc1	/	-1	0	88*	0	99*	119*
C[C@@H]1[C@@H](c2ccccc2)c2cc3ccccc3nc2C(=O)C[C@@H]1C(=O)N1CCCC1	/	/	/	/	-1	/	/
O=C1C(=O)c2ccccc2C(O)=C1c1ccccc1F	9	0	0	3	-3	/	/
COC(=O)c1cc(=O)nc(NN=C(C)C)s1	/	/	/	/	1	/	/
COC(=O)C1CCN(C(=O)C2CC(=O)N(c3ccc(OC)cc3)C2c2ccc(OC)cc2)CC1 (stereo unspecified)	/	/	/	/	0	/	/
COCCNC(=S)N/N=C/c1ccc(-c2ccc([N+](=O)[O-])cc2)o1	8	0	0	128*	1	89*	11*
O=C(Nc1ccc(Br)cc1)C1OCCc2ccccc21 (stereo unspecified)	3	-1	0	103*	7	107*	116*
CCCC[C@H]1C2CC(OC(=O)Nc3cccc(C#N)c3)C(C2)[C@H]2CCCCN21 (stereo partly specified)	/	/	/	/	-1	/	/
COc1ccc2nc(C)cc(N/N=C/c3ccccc3)c2c1	66*	0	0	142*	/	96*	2
CCCCCCN1CCS(=O)(=O)N(Cc2ccc(Cl)cc2)C(C(=O)OC)C1 (stereo unspecified)	/	/	/	/	0	/	/
Cc1cccc(C(=O)Nc2nc3ncccn3c2-c2ccccc2)c1	/	/	/	/	0	/	/
O=c1cc(-c2ccccc2)[nH]c2cc(Cl)ccc12	/	0	0	96*	0	64*	23*
CCOc1ccc(NC(=O)c2oc3ccccc3c2NC(=O)CC)cc1	/	/	0	95*	/	58*	29*
CC(=O)N1c2ccccc2C(=O)NCC1C(=O)NC(C)(C)C (stereo unspecified)	/	/	/	/	-1	/	/
COc1ccc(/C=N/Nc2cc(C)nc(-n3nc(C)cc3C)n2)cc1	/	-1	0	40	-2	/	/
COc1ccc(Nc2nc(-c3ccc4c(c3)NC(=O)CO4)cs2)cc1	14	1	0	41	1	/	/
Fc1ccc(-n2nnc(-c3cccnc3Cl)n2)cc1	-10	0	/	79*	4	69*	19*
Cc1c(C(=O)Nc2ccc(N3CCOCC3)cc2)oc2ccccc12	/	-1	0	85*	7	131*	19*
CC(C)CC(=O)NC(=S)Nc1nc(-c2cccc3ccccc23)cs1	46	-1	0	80*	-6	53*	29*
Clc1cccc(-c2ccc(CNCc3ccccn3)o2)c1	/	-1	0	121*	0	87*	24*
COc1cccc(C(=O)O/N=C(\N)c2ccc([N+](=O)[O-])cc2)c1	-17	2	0	79*	-2	75*	/
O=C(OC12CCCN(C1)/C(=C/c1ccccc1)C2)c1cccc(F)c1 (stereo unspecified)	/	/	/	/	4	/	/
COc1ccc(NC(=O)c2cc(=O)[nH]c3ccccc23)cc1	/	0	0	100*	-1	108*	20*
CCOc1ccccc1Nc1nnc(SCC(=O)Nc2cccc(S(=O)(=O)NC3=NCCCCC3)c2)s1	/	0	-3	87*	-5	76*	127*
SMILES	H9c2 TAG inh	TbMetRS inhib	Efflux pump inh	AHR act	SMARCA2 act	AHR act cf	PXR counter
CCNC(=O)c1ccc(=O)n(Cc2ccc(Cl)cc2Cl)c1	4	-1	0	1	-4	/	/
COc1cc(/C=N/Nc2nc(Nc3ccccc3)nc(-n3nc(C)cc3C)n2)cc(OC)c1OC	/	0	0	80*	0	68*	26*
O=C(NNC(=O)c1sccc1-n1cccc1)c1ccc(F)cc1	-6	0	0	112*	-4	46	6
NNc1nc2c(-c3ccc(F)cc3)nnn2c2ccccc12	8	0	0	102*	7	128*	35*
CC1CN(c2nc(-c3ccc(Br)cc3)nnc2-c2ccccc2)CC(C)N1 (stereo unspecified)	21	0	0	87*	0	47*	21*
COc1ccc(C(=O)NCC2CCN(C(=O)C(=O)c3cccs3)CC2)c(OC)c1	/	/	/	/	0	/	/
